Test results as given in ChEMBL document CHEMBL1126944, “Benzoquinazoline inhibitors of thymidylate synthase: enzyme inhibitory activity and cytotoxicity of some sulfonamidobenzoylglutamate and related derivatives” (J Med Chem, 1993).
pIC50, pKi: −log10 of the molar value.

Columns and labels:
[1] = tested on: MCF7; assay: Cell culture cytotoxicity of MCF-7 breast adenocarcinoma cells; format: functional, Homo sapiens
How it was run: (§1)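 MCF-7 cells kept in folic acid-free RPMI 1640 with 10 nM (6R,S)-5-formyltetrahydrofolic acid as sole folate plus 10% charcoal-dialyzed FBS. MTT dye-reduction assay after continuous drug exposure for 96 h. Value is the concentration giving 50% reduction in growth rate.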

[2] = tested on: SW480; assay: Cell culture cytotoxicity of SW480 colon adenocarcinoma cells; format: functional, Homo sapiens
How it was run: (§2)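 SW480 or MOLT-4 cells grown in folic acid-free RPMI 1640 supplemented with 10 nM (6R,S)-5-formyltetrahydrofolic acid and 10% charcoal-dialyzed FBS. Continuous 72 h drug exposure, growth read by MTT tetrazolium dye reduction. Reported as the concentration halving growth rate.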

[3] = Velocity compared to a control 50 uM aminopterin run on each test; format: ADME
How it was run: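 Substrate activity toward partially purified hog liver folylpolyglutamate synthetase. Velocity expressed as percent of a 50 µM aminopterin control included in every run.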

[4] = target: MOLT-4
[5] = tested on: MOLT-4; assay: Cell culture cytotoxicity of MOLT-4 T-cell leukemia cells; format: functional, Homo sapiens; how it was run: as §2
[6] = species on record: Sus scrofa; settings: Liver
[7] = target: T1, Thymidylate synthase (Homo sapiens, UniProt P04818); assay: Inhibition of purified human thymidylate synthase (TS) isolated from an Escherichia coli harboring a plasmid with thy A gene cloned from SV40 transformed human fibroblast cells; format: cell-free
How it was run: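 Purified recombinant human TS, expressed in E. coli from a thyA gene cloned from SV40-transformed human fibroblasts. Inhibition was measured by a modified tritium-release assay. Ki was estimated by treating compounds as tight-binding noncompetitive inhibitors.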

[8] = tested on: MOLT-4; assay: Inhibition constant against the transport of [3H]- methotrexate (MTX) by MOLT-4 T-cell; format: functional, Homo sapiens
How it was run: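 Uptake of [3H]methotrexate, a substrate of the reduced folate carrier, into MOLT-4 T-cell leukemia cells measured with and without compound. Inhibition constant derived against this transport.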

[9] = tested on: SW480; assay: Cell culture cytotoxicity of SW480 colon adenocarcinoma cells.; format: functional, Homo sapiens; how it was run: as §2
[10] = target: T1, Thymidylate synthase; assay: Inhibitory activity against thymidylate synthase (TS); settings: read-out: I50
[11] = tested on: MCF7; assay: Cell culture cytotoxicity (CCCT) of MCF-7 breast adenocarcinoma cells; format: functional, Homo sapiens; how it was run: as §1
[12] = target: T1, Thymidylate synthase; assay: Inhibition of purified human thymidylate synthase isolated from an Escherichia coli harboring thy A gene cloned from SV40 transformed human fibroblast cells; format: cell-free
[13] = Ratio of relative velocity to that of the Michaelis constant

T1 sequence (P04818 whole entry): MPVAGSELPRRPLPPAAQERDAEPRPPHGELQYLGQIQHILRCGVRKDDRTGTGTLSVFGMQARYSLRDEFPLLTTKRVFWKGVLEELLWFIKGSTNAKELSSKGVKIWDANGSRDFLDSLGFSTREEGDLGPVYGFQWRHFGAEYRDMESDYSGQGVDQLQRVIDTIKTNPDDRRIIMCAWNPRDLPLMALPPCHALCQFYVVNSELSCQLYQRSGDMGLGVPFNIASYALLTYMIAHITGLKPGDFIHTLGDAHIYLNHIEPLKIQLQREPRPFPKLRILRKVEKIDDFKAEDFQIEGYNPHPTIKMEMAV

SMILES | CCCT [1] [µM] | CCCT [2] [µM] | Vm rel [3] [%] | also measured
Cc1nc(O)c2c(n1)CCc1ccc(S(=O)(=O)N(C)c3ccc(C(=O)N[C@@H](CCC(=O)O)C(=O)O)cc3)cc1-2 | >50 | >50 |  | 
Nc1nc(O)c2c(n1)CCc1cc(Br)c(S(=O)(=O)Nc3ccc(C(=O)N[C@@H](CCC(=O)O)C(=O)O)cc3)cc1-2 | >100 | >100 | 28.9 | 
Cc1nc(O)c2c(ccc3ccc(S(=O)(=O)Nc4ccc(C(=O)N[C@@H](CCC(=O)O)C(=O)O)cc4)cc32)n1 | 0.07 | 2.4 |  | pKi [4]: 5.31; CCCT [5]: 0.12 µM; Km [6]: 3.11 µM
Nc1nc(O)c2c(n1)CCc1ccccc1-2 | >100 |  |  | 
Nc1nc(O)c2c(ccc3cc(S(=O)(=O)Nc4ccc(C(=O)N[C@@H](CCC(=O)O)C(=O)O)cc4)c(Br)cc32)n1 | >50 |  |  | pKi [7]: 4.79; Inhibition [8]: 45%; CCCT [9]: >50 µM
Cc1nc(O)c2c(ccc3c(S(=O)(=O)Nc4ccc(C(=O)N[C@@H](CCC(=O)O)C(=O)O)cc4)cccc32)n1 | 50 | >100 |  | Vel rem [3]: 55.2%
Cc1nc(O)c2c(n1)CCc1ccc(S(=O)(=O)Nc3ccc(C(=O)N[C@@H](CCC(=O)O)C(=O)O)cc3)cc1-2 | 0.65 | 4.1 | 109 | CCCT [5]: 0.2 µM
Nc1nc(O)c2c(ccc3ccc(Br)cc32)n1 |  |  |  | pKi [7]: 7.70; CCCT [11]: 10 µM
C#CCN(c1ccc(C(=O)N[C@@H](CCC(=O)O)C(=O)O)cc1)S(=O)(=O)c1ccc2c(c1)CCc1nc(N)nc(O)c1-2 | >50 | >50 |  | CCCT [5]: >50 µM
Cc1nc2ccc3ccc(S(=O)(=O)Nc4ccc(C(=O)N[C@@H](CCC(=O)O)C(=O)O)cc4)cc3c2c(=O)[nH]1 |  |  | 185 | pKi [12]: 8.26; V/K [13]: 59.6
Cc1nc(O)c2c(ccc3ccccc32)n1 | >100 |  |  | 
Nc1nc(O)c2c(ccc3ccc(NS(=O)(=O)c4ccc(C(=O)N[C@@H](CCC(=O)O)C(=O)O)cc4)cc32)n1 |  |  |  | pKi [7]: 7.00; Inhibition [8]: 42%; CCCT [9]: >100 µM
Nc1nc(O)c2c(n1)CCc1cc(S(=O)(=O)Nc3ccc(C(=O)N[C@@H](CCC(=O)O)C(=O)O)cc3)ccc1-2 | 25 |  | 102 | 
Nc1nc(O)c2c(n1)CCc1ccc(S(=O)(=O)Nc3ccc(C(=O)N[C@@H](CCC(=O)O)C(=O)O)cc3)cc1-2 | 0.65 | 7.9 | 115 | CCCT [5]: 2.4 µM
Cc1nc(O)c2c(n1)CCc1ccccc1-2 | >100 |  |  | 
